The text below walks through data of ChEMBL document CHEMBL1153528, “Modeling of the aryl hydrocarbon receptor (AhR) ligand binding domain and its utility in virtual ligand screening to predict new AhR ligands” (J Med Chem, 2009).

Common to all, as to type: cell-based
The target of data set [1] is T1, Aryl hydrocarbon receptor (AhR) ligand-binding domain (Mus musculus, UniProt P30561).
T1 sequence (P30561 whole entry): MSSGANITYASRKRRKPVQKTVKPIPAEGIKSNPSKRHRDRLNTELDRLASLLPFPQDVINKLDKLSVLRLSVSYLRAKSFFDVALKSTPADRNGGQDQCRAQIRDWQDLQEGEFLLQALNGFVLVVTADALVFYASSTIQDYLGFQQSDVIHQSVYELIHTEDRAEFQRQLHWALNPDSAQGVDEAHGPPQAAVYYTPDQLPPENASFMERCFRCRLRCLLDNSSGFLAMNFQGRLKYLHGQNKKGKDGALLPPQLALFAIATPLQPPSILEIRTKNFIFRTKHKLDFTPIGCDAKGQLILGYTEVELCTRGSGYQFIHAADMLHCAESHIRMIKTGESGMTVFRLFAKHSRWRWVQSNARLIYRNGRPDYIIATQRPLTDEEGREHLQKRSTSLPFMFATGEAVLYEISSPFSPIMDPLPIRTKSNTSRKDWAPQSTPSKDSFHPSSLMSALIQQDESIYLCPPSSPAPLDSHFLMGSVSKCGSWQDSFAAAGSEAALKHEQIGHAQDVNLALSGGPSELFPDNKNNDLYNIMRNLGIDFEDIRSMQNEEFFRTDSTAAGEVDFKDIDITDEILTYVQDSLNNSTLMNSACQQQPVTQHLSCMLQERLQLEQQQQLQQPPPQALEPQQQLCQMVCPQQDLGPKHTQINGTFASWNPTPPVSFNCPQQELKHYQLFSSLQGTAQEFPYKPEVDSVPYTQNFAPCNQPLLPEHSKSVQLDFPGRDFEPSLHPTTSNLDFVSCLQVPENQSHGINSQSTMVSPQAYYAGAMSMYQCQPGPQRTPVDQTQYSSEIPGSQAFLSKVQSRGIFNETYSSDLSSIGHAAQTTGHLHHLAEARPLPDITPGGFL
The experiment in a line: Induction of mouse AhR LBD transcriptional activity in mouse hepa1 cells transfected with AhR response element co expressed with XRE after 6 hrs by luciferase reporter gene assay relative to control. The note with it: read-out: FC. A digest of the protocol: (§1)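 Mouse Hepa1 cells carrying an AhRE/XRE-luciferase reporter, grown in DMEM/10% FBS with penicillin/streptomycin under 5% CO2. Test agents from DMSO stocks, final 20 µM, were applied for 6 h and reporter activity then measured. Fold activation was graded: ≥8 very strong, >4 strong, […].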
A general note: A reporter such as luciferase makes a cellular process visible.

In data set [2] the target is T2, Aryl hydrocarbon receptor (Mus musculus, UniProt P30561).
T2 sequence (P30561 whole entry): T1 sequence (P30561 whole entry)
In words: Induction of nuclear translocation of AhR from cytosol in mouse Hepa1 cells at 20 uM after 60 mins using DAPI staining by microscopic analysis. The note with it: hepa1, 1 h. Put shortly:
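Hepa1 cells given test agents for 60 min, then fixed. They were immunostained for AhR with FITC-labelled secondary antibody and counterstained with DAPI for nuclei. AhR nuclear localization was imaged by fluorescence microscopy.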

Data set [3] has as its target T2, Aryl hydrocarbon receptor. The experiment in a line: Induction of mouse AhR LBD transcriptional activity in mouse hepa1 cells transfected with AhR response element co expressed with XRE at 20 uM after 6 hrs by luciferase reporter gene assay in presence of 6-hydroxy-7-methoxyflavone. Put shortly:
as §1

Data set [4] concerns the target T2, Aryl hydrocarbon receptor. In words: Effect on AhR-mediated CYP1A1 activation in mouse Hepa1c1c12 cells at 20 uM after 18 hrs by Western blot analysis. The note with it: in the assay text read “semi-quantitative RT-PCR analysis” for “Western blot analysis”. Put shortly:
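Pair of Hepa1c1c7-derived lines: C12 (much reduced AhR) and C12 re-expressing WT AhR. Cells in DMEM/10% FBS with antibiotics under 5% CO2 were given 20 µM for 18 h, vehicle 0.1% DMSO, TCDD 1 nM as reference. Target genes (CYP1A1, NADPH-QO) assessed by semi-quantitative RT-PCR with GAPDH control. AhR shown by blot of 30 µg whole-cell lysate.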

In the case of `O=c1cc(-c2ccccc2O)oc2c(O)c(O)ccc12`, the fold induction at 6 h in data set [1] amounted to 2.8.

As to `COc1ccc2c(=O)c(-c3ccccc3)coc2c1`, the fold induction at 6 h in data set [1] was 2.7.

In the case of `Clc1cc2c(cc1Cl)Oc1cc(Cl)c(Cl)cc1O2` [2,3,7,8-TETRACHLORODIBENZO-P-DIOXIN], in data set [1], the fold induction at 6 h amounted to 21.

For `Cc1ccc2oc(-c3ccccc3)c(O)c(=O)c2c1`, in data set [1], the fold induction at 6 h amounted to 2.5.

For the molecule `COc1cc(O)c2c(=O)cc(-c3ccccc3)oc2c1` [TECHTOCHRYSIN], the Activity result is given as “Active” in data set [2], “Not Active” in data set [3] and “Active” in data set [4]. Further, the fold induction at 6 h in data set [1] turned out to be 11.3.

In the case of `O=C1CC(c2ccccc2)Oc2cc(O)cc(O)c21` (single isomer, unassigned) [PINOCEMBRIN], the result in data set [2] and in data set [4] was Active. The fold induction at 6 h in data set [1] was 8.

With `Cc1ccc2oc(-c3ccccc3)cc(=O)c2c1` [6-METHYLFLAVONE], the fold induction at 6 h in data set [1] was found to be 4.8.
